# Measurements: ChEMBL document CHEMBL1123100, “Angiotensin converting enzyme inhibitors: 1,5-benzothiazepine derivatives” (J Med Chem, 1985)
# Experiments:
# [1] = biological target: T1, Angiotensin-converting enzyme (Rattus norvegicus, UniProt P47820); experiment: Inhibition of Angiotensin I converting enzyme in rat
# T1 sequence (P47820 whole entry): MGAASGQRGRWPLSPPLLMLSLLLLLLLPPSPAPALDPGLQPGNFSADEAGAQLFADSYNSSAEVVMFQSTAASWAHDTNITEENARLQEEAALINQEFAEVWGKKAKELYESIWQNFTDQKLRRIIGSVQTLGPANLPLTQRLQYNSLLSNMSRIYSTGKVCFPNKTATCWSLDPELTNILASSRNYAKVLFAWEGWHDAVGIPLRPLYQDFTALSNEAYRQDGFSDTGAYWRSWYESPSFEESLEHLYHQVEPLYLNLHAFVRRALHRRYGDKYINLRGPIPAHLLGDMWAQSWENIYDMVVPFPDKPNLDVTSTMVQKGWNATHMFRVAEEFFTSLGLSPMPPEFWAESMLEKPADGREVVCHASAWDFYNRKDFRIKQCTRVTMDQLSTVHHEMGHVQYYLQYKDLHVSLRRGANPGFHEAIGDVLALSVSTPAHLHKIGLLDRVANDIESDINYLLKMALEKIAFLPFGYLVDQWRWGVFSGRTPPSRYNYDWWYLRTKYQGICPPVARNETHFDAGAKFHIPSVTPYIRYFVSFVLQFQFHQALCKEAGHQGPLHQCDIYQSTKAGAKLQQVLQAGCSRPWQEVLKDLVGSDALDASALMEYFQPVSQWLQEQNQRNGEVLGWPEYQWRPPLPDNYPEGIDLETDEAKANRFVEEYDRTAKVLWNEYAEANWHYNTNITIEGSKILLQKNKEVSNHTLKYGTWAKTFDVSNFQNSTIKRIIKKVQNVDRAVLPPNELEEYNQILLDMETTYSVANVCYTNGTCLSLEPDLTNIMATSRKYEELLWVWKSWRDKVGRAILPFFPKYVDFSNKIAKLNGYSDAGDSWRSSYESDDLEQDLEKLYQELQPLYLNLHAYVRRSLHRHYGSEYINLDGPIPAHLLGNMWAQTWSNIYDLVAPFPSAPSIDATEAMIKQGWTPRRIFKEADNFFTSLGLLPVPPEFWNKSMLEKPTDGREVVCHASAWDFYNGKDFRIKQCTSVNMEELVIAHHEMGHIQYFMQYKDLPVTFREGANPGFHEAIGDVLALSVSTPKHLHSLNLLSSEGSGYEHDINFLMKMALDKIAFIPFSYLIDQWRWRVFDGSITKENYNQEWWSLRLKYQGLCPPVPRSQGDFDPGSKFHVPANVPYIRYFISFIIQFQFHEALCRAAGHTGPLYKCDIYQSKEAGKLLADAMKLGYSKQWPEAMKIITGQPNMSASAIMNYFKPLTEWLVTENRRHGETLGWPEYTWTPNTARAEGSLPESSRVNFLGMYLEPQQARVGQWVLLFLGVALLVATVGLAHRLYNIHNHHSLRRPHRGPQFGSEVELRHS
# Rattus norvegicus [2] = experiment: Percent inhibition of angiotensin I (AI) pressor response after intravenous administration (dose of 0.05 mg/kg)to conscious normotensive rats; type: functional
# Outline: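 Angiotensin I pressor response measured in conscious normotensive rats, 15 min after intravenous dosing of test compound; value is percent inhibition of the pressor response.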
# Rattus norvegicus [3] = experiment: Percent inhibition of angiotensin I (AI) pressor response after oral administration (dose of 1.0 mg/kg) to conscious normotensive rats; type: functional
# Outline: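 Angiotensin I pressor response measured in conscious normotensive rats, 1 h after oral dosing of test compound; value is percent inhibition of the pressor response.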
# Rattus norvegicus [4] = experiment: The maximal change in blood pressure recorded during the 4-day test period in spontaneously hypertensive rats (SHR) after oral administration; type: functional
Structure (SMILES),IC50 [1],inhibition in vivo at 0.05 mg/kg (Rattus norvegicus [2]),inhibition in vivo at 1 mg/kg (Rattus norvegicus [3]),Max delta BP (Rattus norvegicus [4])
O=C(O)CN1C(=O)[C@@H](NC(CCc2ccccc2)C(=O)O)CS(=O)(=O)c2ccccc21 (stereo partly specified),2900 nM,,,
CCOC(=O)C(CCc1ccccc1)N[C@H]1CSc2ccccc2N(CC(=O)O)C1=O (stereo partly specified),8000 nM,,,
CCOC(=O)CN1C(=O)[C@@H](NC(CCc2ccccc2)C(=O)OCC)CCc2ccccc21 (stereo partly specified),430 nM,77%,88%,-76 mmHg
O=C(O)CN1C(=O)[C@@H](N[C@H](CCc2ccccc2)C(=O)O)CSc2ccccc21,240 nM,,,
CCOC(=O)C(CCc1ccccc1)NC1CSc2ccccc2N(CC(=O)O)C1=O (stereo in doubt; 14a),860 nM,,,
CCOC(=O)C(CCc1ccccc1)NC1CSc2ccccc2N(CC(=O)O)C1=O.Cl (stereo in doubt; 14c),2200 nM,75%,39%,-35 mmHg

# The next compounds have a lower IC50 [1] than those just listed; values first:
IC50 [1],Structure (SMILES),inhibition in vivo at 0.05 mg/kg (Rattus norvegicus [2]),inhibition in vivo at 1 mg/kg (Rattus norvegicus [3]),Max delta BP (Rattus norvegicus [4])
9.8 nM,O=C(O)CN1C(=O)[C@@H](NC(CCc2ccccc2)C(=O)O)CSc2ccccc21 (stereo partly specified),,,
5.9 nM,O=C(O)CN1C(=O)[C@@H](NC(CCc2ccccc2)C(=O)O)C[S+]([O-])c2ccccc21 (stereo partly specified),,,
2.9 nM,O=C(O)CN1C(=O)[C@@H](N[C@@H](CCc2ccccc2)C(=O)O)CSc2ccccc21,,,
1.7 nM,O=C(O)CN1C(=O)[C@@H](NC(CCc2ccccc2)C(=O)O)CCc2ccccc21 (stereo partly specified),,,
